Hits are enriched below; roughly 3.7% of the tested compounds scored in any of these assays.
NPY-Y2 antag: NPY-Y2 (human) receptor antagonism | P49146 | NPY-Y2 expressing cells, antagonist mode | inhibition, % at 2.7 µM | 140,000 tested, 0.99% active | AID 793; in the data active = inhibition above about 17%;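 note: 0% = vehicle with agonist challenge and 100% = reference antagonist with challenge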
NPY-Y2 PAM-ag: potentiators or agonists of human neuropeptide Y receptor Y2; cells expressing NPY-Y2, potentiator/agonist read-out; AID 1359; activation, % at 3.6 µM; P49146; 220,000 tested, 0.45% active; in the data active = activation above about 27%;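 note: cells stimulated with NPY near EC25 plus isoproterenol at EC100; 0% = vehicle plus submaximal agonist and 100% = vehicle plus saturating agonist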
Furin inh: inhibitors of human furin | AID 463115 | inhibition, % at 20 µM or 30 µM | 220,000 tested, 0.061% active | purified furin, fluorogenic substrate cleavage | P09958; in the data active = inhibition above about 25%
Target sequence (P09958 108-714 limits assumed): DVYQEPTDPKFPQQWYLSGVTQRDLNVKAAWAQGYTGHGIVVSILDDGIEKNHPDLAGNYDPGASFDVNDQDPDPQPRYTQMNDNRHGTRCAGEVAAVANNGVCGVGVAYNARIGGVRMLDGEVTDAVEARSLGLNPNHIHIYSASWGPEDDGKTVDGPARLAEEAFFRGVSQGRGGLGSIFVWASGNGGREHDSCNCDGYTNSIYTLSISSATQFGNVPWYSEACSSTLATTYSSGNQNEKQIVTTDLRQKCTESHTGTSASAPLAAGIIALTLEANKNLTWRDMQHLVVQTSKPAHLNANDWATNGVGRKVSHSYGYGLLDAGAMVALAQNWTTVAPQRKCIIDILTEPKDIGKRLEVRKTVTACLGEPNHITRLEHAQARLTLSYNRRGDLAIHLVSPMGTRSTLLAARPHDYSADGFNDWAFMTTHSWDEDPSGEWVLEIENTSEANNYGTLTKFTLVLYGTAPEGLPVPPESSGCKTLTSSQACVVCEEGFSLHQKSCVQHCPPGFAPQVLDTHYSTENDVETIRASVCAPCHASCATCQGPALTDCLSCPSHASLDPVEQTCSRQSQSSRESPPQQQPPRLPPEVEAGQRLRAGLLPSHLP
Cl transport mod: modulators of human KCC2 chloride dependent transport | Q9H2X9 | KCC2 cells, thallium flux FluoZin-2 fluorescence | B-score of Tl+ flux slope (higher = more flux/activation; lower = inhibition) at 10 µM | 190,000 tested, 2.2% active | AID 1456;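 active = thallium flux slope and its plate-corrected score both differing from the plate sample mean at a set confidence after two filtering rounds, in either direction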;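 note: slope of fluorescence scaled to starting intensity during 10 to 20 s after thallium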
NPY-Y1 antag: antagonists of human neuropeptide Y receptor Y1 | P25929 | HEK293-CNG Y1 cells, membrane potential fluorescence; NPY at EC95, then isoproterenol | inhibition, % at 3.6 µM | 200,000 tested, 1% active;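 active = inhibition above the campaign mean inhibition of all tested compounds plus 3 SD, cut at about 20% in these data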;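 note: 0% = DMSO wells given NPY plus isoproterenol and 100% = isoproterenol alone without NPY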
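Test system – HEK293 Y1/CNG channel cell line · Also added – NPY agonist 25 nM, then isoproterenol 1 µM plus Ro 20-1724 25 µM · Compound dosing – one concentration, 3.6 µM, in 0.4% DMSO · Schedule – compound incubation 1 h at room temperature, readout 45 min post-stimulation · Technique – fluorescence, membrane potential probe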
NPY1 pot ag: human NPY-Y1 potentiation or agonism, primary screen | NPY-Y1 expressing cells, potentiator/agonist activation | activation, % at 3.6 µM | 220,000 tested, 0.37% active | AID 1304; in the data active = activation above about 33%, passing the limit was not always enough;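 note: cells stimulated with NPY at EC10 then isoproterenol at EC100; 0% = low agonist plus stimulus and 100% = saturating agonist plus stimulus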
NPY-Y1 antag ct: antagonizes human NPY-Y1, counter-screen to NPY-Y2 antagonists; cell-based NPY-Y1 antagonism counterscreen; 710 tested, 19% active; inhibition, % at 3.6 µM; shares compounds with NPY-Y2 antag; in the data active = inhibition above about 20%;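 note: cells challenged with NPY then isoproterenol with cAMP sensed through a CNG channel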
NPY2 antag conf: confirmation of human neuropeptide Y receptor Y2 antagonists; shares compounds with NPY-Y2 antag; HEK293 NPY-Y2 CNG channel, membrane potential fluorescence; inhibition, % at 2.8 µM; 710 tested, 32% active; AID 1257;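 active = mean inhibition of triplicate wells above the hit cutoff set in the primary screen, cut at about 17% in these data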;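 note: 0% = DMSO with NPY challenge and 100% = BIIE0246 high control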
* = called active by the depositor; x = not tested or not shown.

SMILES | NPY-Y2 antag | NPY-Y2 PAM-ag | Furin inh | Cl transport mod | NPY-Y1 antag | NPY1 pot ag | NPY-Y1 antag ct | NPY2 antag conf
CCOC(=O)c1c(NC(=O)CSc2nnc(C)s2)sc2c1CCC(C)C2 (configuration not stated) | 23* | 8 | -3 | -0.06 | 5 | -19 | 25* | 14
CNCc1ccccc1Sc1ccc(OC)cc1 | 20* | -17 | -13 | 1.6 | 5 | -34 | 2 | 6
CN1CCC(Oc2ccccc2Sc2ccccc2)CC1 | 18* | 2 | -29 | -0.62 | 14 | -43 | 15 | 22*
Cc1ccc(NCC(=O)N/N=C/c2c[nH]c3ccccc23)cc1 | x | 12 | -9 | 0.24 | 4 | 17 | x | x
O=C(OCc1nnc(-c2ccccc2)o1)c1ccc2c(c1)OCO2 | 20* | -33 | -9 | -0.61 | 11 | -21 | 18 | 16
O=C1C=C(NCc2ccc3c(c2)OCO3)CC(c2ccccc2)C1 (configuration not stated) | x | -1 | -23 | -1.9 | 3 | -5 | x | x
COc1ccc(Cl)cc1NC(=O)c1c(-c2ccccc2)noc1C | 25* | -3 | -19 | 1.7 | 18 | -17 | 19 | 10
N#C/C(=N\Nc1cccc(Cl)c1)C(=O)c1ccccc1 | 5 | 25 | -21 | -2.5 | 7 | 38 | x | x
Cc1ccc(OCCNc2ccc(C(F)(F)F)cc2[N+](=O)[O-])cc1 | 21* | 1 | -10 | 0.13 | 0 | 19 | 20 | 17
CCOC(=O)N1CCC(NS(=O)(=O)c2ccc(NC(C)=O)c(Cl)c2)CC1 | x | 19 | -12 | x | x | 10 | x | x
CC1=Nc2nc(N3CCCCC3)c(C#N)c3c4c(nc(c23)N1)N(c1ccc(C(C)C)cc1)C(=O)C4 | -3 | 11 | -11 | -0.78 | -4 | 0 | x | x
COC(=O)c1cc2c(ccn2-c2ccc(F)cc2)n1Cc1ccc(C#N)cc1 | 19* | 1 | -17 | 0.52 | 1 | 0 | 10 | 9
CCC(=O)N(c1ccc(C(=O)O)cc1)c1nc(-c2ccc(OC)cc2)c(C)s1 | x | 7 | -25 | -1.4 | -1 | 16 | x | x
Cc1ccc2c(c1)C(=O)C(=O)N2CC(=O)Nc1ccccc1NC(=O)c1ccccn1 | x | 1 | -29 | -0.11 | x | -10 | x | x
CC(C)CC(NC(=O)C(COCc1ccccc1)NC(=O)OC(C)(C)C)C(=O)NN (configuration not stated) | x | -6 | -9 | -0.38 | 0 | -16 | x | x
c1ccc(Nc2ncnc3sc4c(c23)CCC4)cc1 | 1 | -6 | -5 | -0.72 | 0 | -4 | x | x
O=C(Cn1cnc2c(nnn2Cc2ccc(F)cc2)c1=O)OCc1ccccc1 | 4 | 11 | -19 | -2.1 | -3 | -2 | x | x
O=C(NC(=S)Nc1ccc(Cc2ccncc2)cc1)c1ccccc1F | x | -6 | -18 | 0.83 | 6 | 4 | x | x
CCCCC(CC)C(=O)NCC(C)NC(=O)C(CC)CCCC (configuration not stated) | 24* | 6 | -7 | -0.022 | 7 | 1 | 17 | 8
CC1CCN(CCCNC(=O)c2ccc(CSCc3cccc(Cl)c3)o2)CC1 | 17* | -7 | -16 | 0.64 | 12 | -24 | 9 | 12
O=C(Nc1ccc2nc(SCc3ccc(Cl)cc3)sc2c1)c1ccccc1C(=O)N1CCOCC1 | 2 | -23 | 1 | x | 1 | 5 | x | x
O=C(c1ccc2c3n(nc2c1)-c1ccccc1CO3)N1CCOCC1 | x | x | -18 | -1.7 | x | x | x | x
COc1ccccc1C(=O)N/C(=C\c1ccc2c(c1)OCO2)C(=O)NCCc1nc2ccccc2[nH]1 | 4 | -13 | 2 | -0.23 | 6 | -26 | x | x
Nc1nonc1-c1nc2ccccc2n1Cc1ccc(F)cc1Cl | 25* | -27 | -21 | x | 16 | -61 | 45* | 51*
COC(=O)c1ccccc1NC(=O)Cn1c(-c2nonc2N)nc2ccccc21 | 39* | -13 | -15 | x | 20 | -43 | 19 | 24*
SMILES | NPY-Y2 antag | NPY-Y2 PAM-ag | Furin inh | Cl transport mod | NPY-Y1 antag | NPY1 pot ag | NPY-Y1 antag ct | NPY2 antag conf
CNC(=S)Nc1cc(Cl)ccc1Oc1ccccc1 | -2 | 1 | -25 | 0.35 | -5 | 14 | x | x
Cc1ccc(-n2nc(C)c3c(-c4cccs4)c(C#N)c(N)nc32)cc1 | 2 | 5 | -10 | -0.0077 | 12 | -29 | x | x
O=C(C1CCC1)N1CCc2cc(S(=O)(=O)Nc3ccc4c(c3)OCO4)ccc21 | 19* | 5 | -25 | x | 6 | -36 | 5 | 7
Cc1cccc(NC(=O)c2sc(Cl)nc2C)c1C | 18* | 1 | -30 | 0.013 | -3 | 2 | -1 | 2
CC1CCN(c2ccccc2NC(=S)NC(=O)c2cccs2)CC1 | 21* | 0 | -17 | 9.5* | 7 | -36 | 20* | 15
Cc1ccc(N2C(=O)CC(N3CCc4ccccc43)C2=O)cc1Cl (configuration not stated) | x | -5 | -18 | -0.047 | 3 | -1 | x | x
CC(C)CCOc1ccc(C2=NNC(=O)CC2)cc1 | 42* | -16 | -16 | 0.46 | 15 | -53 | 20* | 41*
CC(C)c1ccc(NC(=O)c2snc3ccc(Cl)cc23)cc1 | 26* | -4 | -17 | 0.16 | 6 | -3 | 9 | 10
COc1ccc(C(=O)c2ccc(OC)c(Br)c2)cc1Br | 5 | -5 | -5 | 0.88 | -2 | 6 | x | x
c1ccc(-c2ccc(-c3cnc4n3CCCCC4)cc2)cc1 | 24* | -15 | 0 | x | 13 | -31 | 9 | 17
Cc1cccc(C)c1NC(=O)CSc1nnc(CCCCCNC(=O)OC(C)(C)C)o1 | 3 | -4 | -6 | 0.24 | 11 | -12 | x | x
Cc1nn(Cc2ccccc2)c(Cl)c1C(=O)OCc1nnc(-c2ccc(Cl)cc2)o1 | 19* | -4 | -8 | x | 8 | -53 | 11 | 7
Nc1c(-c2ccc(Cl)cc2)cnn1-c1cccc(C(F)(F)F)c1 | 3 | 25 | -12 | x | 0 | 16 | x | x
CC(C)OC(=O)c1ccc(NC(=O)Cn2c(-c3nonc3N)nc3ccccc32)cc1 | 18* | -15 | -7 | 0.26 | 20 | -44 | 11 | 12
COc1cccc(-c2cc(C(=O)N3CCCc4ccccc43)no2)c1 | 19* | 0 | -14 | -2.1 | 17 | -25 | 17 | 9
O=C(CSCc1ccc(Cl)cc1)N/N=C/c1ccccc1 | 8 | -17 | -14 | -0.15 | 2 | 2 | x | x
CCS(=O)(=O)N1Cc2ccccc2CC1C(=O)NC(C)C12CC3CC(CC(C3)C1)C2 (configuration not stated) | 19* | -13 | -19 | x | 10 | -7 | 5 | 9
Cc1c(Br)c([N+](=O)[O-])nn1CCCC(=O)N1CCN(c2ccccc2)CC1 | 3 | -2 | -1 | -0.099 | 0 | -1 | x | x
O=C(Nc1ccc(F)cc1F)c1ccc(COc2c(F)c(F)cc(F)c2F)o1 | 18* | -27 | -15 | -2.6 | 11 | -40 | 10 | 9
Cc1ccc(SCc2cc(-c3ccc(Cl)cc3)no2)cc1 | 19* | 5 | -15 | -0.47 | 6 | -11 | 13 | 17
COc1cccc(C(=O)Oc2cc3c4c(c2)C(C)=CC(C)(C)N4C(=O)C3=O)c1 | 46* | -31 | -17 | -0.8 | 16 | -77 | 50* | 82*
